From the array DNA melting data of Ke et al. (doi:10.1101/2024.01.08.574731)

Tests used:
[1] = folding enthalpy; higher = less favourable; fluorescence melt of hairpins on a sequencing array, two-state fit; settings: sodium 0.088 M
In short: (§1)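 On a sequenced MiSeq flow cell, library hairpins with annealed Cy3 and quencher oligos were imaged for Cy3 fluorescence in 2.5 °C steps up to 60 °C, in 50 mM Na-HEPES pH 8.0, 25 mM NaCl. Normalisation used pre-quench Cy3 and control constructs. Bootstrapped two-state fits gave melting temperature and folding enthalpy, combined by inverse variance across four replicates and with fitted temperatures raised by 9.35 °C to match UV melts.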

[2] = melting temperature; fluorescence melt of hairpins on a sequencing array, two-state fit, raised by 9.35 °C to match UV melts; settings: sodium 0.088 M
In short: as §1

Sequence | folding enthalpy [1] | Tm [2]
GATCATCTTCATGATC ((((((....)))))) | -37.2 kcal/mol | 47.3 °C
GATCATCTTGATGATC ((((((....)))))) | -43.4 kcal/mol | 57.2 °C
GATCATGAAGATGATC ((((((....)))))) | -34.9 kcal/mol | 50.3 °C
GATCATGAGAATGATC ((((((....)))))) | -36.5 kcal/mol | 49.7 °C
GATCATGAGTATGATC ((((((....)))))) | -31.1 kcal/mol | 46.7 °C
GATCATGCTGATGATC ((((((....)))))) | -38.5 kcal/mol | 47.3 °C
GATCATGGAAACATGACC (.(((((....))))).) | -17.4 kcal/mol | 36.1 °C
GATCATGGAATGATC ((((((...)))))) | -39.3 kcal/mol | 56.5 °C
GATCATGGAGATGATC ((((((....)))))) | -37.5 kcal/mol | 49.7 °C
GATCATGGGAATGATC ((((((....)))))) | -36.8 kcal/mol | 51.8 °C
GATCATGGGTATGATC ((((((....)))))) | -34.6 kcal/mol | 46.7 °C
GATCATGTGATGATC ((((((...)))))) | -31.4 kcal/mol | 47.2 °C
GATCATGTTCATGATC ((((((....)))))) | -43.1 kcal/mol | 52.5 °C
GATCATTAAAATGATC ((((((....)))))) | -29.5 kcal/mol | 45.2 °C
GATCATTACATGATC ((((((...)))))) | -33.8 kcal/mol | 50.2 °C
GATCATTACCATGATC ((((((....)))))) | -35.3 kcal/mol | 46.8 °C
GATCATTAGGATGATC ((((((....)))))) | -35.3 kcal/mol | 47.8 °C
GATCATTAGTATGATC ((((((....)))))) | -31.8 kcal/mol | 45.2 °C
GATCATTATAATGATC ((((((....)))))) | -33.1 kcal/mol | 49.7 °C
GATCATTCACATGATC ((((((....)))))) | -39.8 kcal/mol | 46.6 °C
GATCATTCCTATGATC ((((((....)))))) | -31.5 kcal/mol | 49.7 °C
GATCATTCGATGATC ((((((...)))))) | -35.8 kcal/mol | 47.2 °C
GATCATTCGCATGATC ((((((....)))))) | -34 kcal/mol | 47.5 °C
GATCATTCGGATGATC ((((((....)))))) | -35.5 kcal/mol | 48.1 °C

Sequence | folding enthalpy [1] | Tm [2]
GATCATTCTAATGATC ((((((....)))))) | -31.9 kcal/mol | 49.4 °C
GATCATTCTGATGATC ((((((....)))))) | -39.7 kcal/mol | 49.5 °C
GATCATTGCCATGATC ((((((....)))))) | -39.3 kcal/mol | 46.4 °C
GATCATTGGATGATC ((((((...)))))) | -31.7 kcal/mol | 44.8 °C
GATCATTTGGATGATC ((((((....)))))) | -36.9 kcal/mol | 48.5 °C
GATCATTTTCATGATC ((((((....)))))) | -31.1 kcal/mol | 47.6 °C
GATCCAAAATGGATC ((((((...)))))) | -31.5 kcal/mol | 48.9 °C
GATCCAAAGCTGGATC ((((((....)))))) | -36.3 kcal/mol | 47.2 °C
GATCCAAAGGTGGATC ((((((....)))))) | -26.1 kcal/mol | 47 °C
GATCCAAAGTGGATC ((((((...)))))) | -30.9 kcal/mol | 48.8 °C
GATCCAAATTTGGATC ((((((....)))))) | -36.1 kcal/mol | 52.9 °C
GATCCAACCCTGGATC ((((((....)))))) | -29 kcal/mol | 48.3 °C
GATCCAACGGTGGATC ((((((....)))))) | -43.3 kcal/mol | 49 °C
GATCCAACTTTGGATC ((((((....)))))) | -43.3 kcal/mol | 51 °C
GATCCAAGAGTGGATC ((((((....)))))) | -28.6 kcal/mol | 46 °C
GATCCAATATGGATC ((((((...)))))) | -38.7 kcal/mol | 51.3 °C
GATCCAATCATGGATC ((((((....)))))) | -37.5 kcal/mol | 50.8 °C
GATCCACAATTGGATC ((((((....)))))) | -32.4 kcal/mol | 47.5 °C
GATCCACACATGGATC ((((((....)))))) | -40 kcal/mol | 52.4 °C
GATCCACACCTGGATC ((((((....)))))) | -44.8 kcal/mol | 51 °C
GATCCACAGCTGGATC ((((((....)))))) | -31.7 kcal/mol | 47.6 °C
GATCCACATCTGGATC ((((((....)))))) | -29.1 kcal/mol | 49.2 °C
GATCCACCCTTGGATC ((((((....)))))) | -34.8 kcal/mol | 50.4 °C
GATCCACCGGTGGATC ((((((....)))))) | -50 kcal/mol | 60.3 °C

Sequence | folding enthalpy [1] | Tm [2]
GATCCACCTTTGGATC ((((((....)))))) | -34.9 kcal/mol | 50.1 °C
GATCCACGAAAGTGCATC (((.(((....))).))) | -16.1 kcal/mol | 32.8 °C
GATCCACGAATGGATC ((((((....)))))) | -34.4 kcal/mol | 48.1 °C
GATCCACGCTGGATC ((((((...)))))) | -31.3 kcal/mol | 51.6 °C
GATCCACGTGTGGATC ((((((....)))))) | -44.5 kcal/mol | 65.9 °C
GATCCACTCGTGGATC ((((((....)))))) | -45.8 kcal/mol | 63.2 °C
GATCCACTCTGGATC ((((((...)))))) | -36.5 kcal/mol | 52.4 °C
GATCCACTTGTGGATC ((((((....)))))) | -37.5 kcal/mol | 66.5 °C
GATCCAGAATGGATC ((((((...)))))) | -50.9 kcal/mol | 58.1 °C
GATCCAGAGCTGGATC ((((((....)))))) | -37.6 kcal/mol | 50.4 °C
GATCCAGAGTGGATC ((((((...)))))) | -31.3 kcal/mol | 48.8 °C
GATCCAGATATGGATC ((((((....)))))) | -41.7 kcal/mol | 57.1 °C
GATCCAGATTGGATC ((((((...)))))) | -34.1 kcal/mol | 50.6 °C
GATCCAGCAGTGGATC ((((((....)))))) | -41.1 kcal/mol | 52.7 °C
GATCCAGCGATGGATC ((((((....)))))) | -42.4 kcal/mol | 55.6 °C
GATCCAGGAATGGATC ((((((....)))))) | -40.6 kcal/mol | 54 °C
GATCCAGGCGTGGATC ((((((....)))))) | -40.9 kcal/mol | 53.6 °C
GATCCAGGTTGGATC ((((((...)))))) | -41.9 kcal/mol | 50.7 °C
GATCCAGGTTTGGATC ((((((....)))))) | -42.5 kcal/mol | 51.7 °C
GATCCAGTCTGGATC ((((((...)))))) | -38.1 kcal/mol | 55.1 °C
GATCCAGTGCTGGATC ((((((....)))))) | -47.8 kcal/mol | 52.8 °C
GATCCAGTGTTGGATC ((((((....)))))) | -36.9 kcal/mol | 50.8 °C
GATCCAGTTTTGGATC ((((((....)))))) | -41.6 kcal/mol | 52.4 °C
GATCCATAATGGATC ((((((...)))))) | -34.8 kcal/mol | 49.6 °C

Sequence | folding enthalpy [1] | Tm [2]
GATCCATACATGGATC ((((((....)))))) | -50.8 kcal/mol | 55.8 °C
GATCCATACTGGATC ((((((...)))))) | -37.6 kcal/mol | 51.4 °C
GATCCATAGTGGATC ((((((...)))))) | -38.1 kcal/mol | 49.2 °C
GATCCATATCTGGATC ((((((....)))))) | -35.5 kcal/mol | 49.7 °C
GATCCATATTGGATC ((((((...)))))) | -37.3 kcal/mol | 51.7 °C
GATCCATCGCTGGATC ((((((....)))))) | -39.1 kcal/mol | 50.8 °C
GATCCATCTTGGATC ((((((...)))))) | -35.2 kcal/mol | 51.6 °C
GATCCATGACTGGATC ((((((....)))))) | -35.5 kcal/mol | 48.6 °C
GATCCATGAGTGGATC ((((((....)))))) | -35.3 kcal/mol | 55 °C
GATCCATGCTGGATC ((((((...)))))) | -35.3 kcal/mol | 52 °C
GATCCATGGGTGGATC ((((((....)))))) | -41.4 kcal/mol | 54.4 °C
GATCCATGGTTGGATC ((((((....)))))) | -42.8 kcal/mol | 51.3 °C
GATCCATGTCTGGATC ((((((....)))))) | -40.9 kcal/mol | 50.5 °C
GATCCATTCGTGGATC ((((((....)))))) | -41.1 kcal/mol | 55.3 °C
GATCCCAACCGGGATC ((((((....)))))) | -35.1 kcal/mol | 63.4 °C
GATCCCAAGGGGGATC ((((((....)))))) | -33 kcal/mol | 58.1 °C
GATCCCAAGTGGGATC ((((((....)))))) | -37.4 kcal/mol | 60.5 °C
GATCCCACACGGGATC ((((((....)))))) | -43.7 kcal/mol | 63.1 °C
GATCCCACTTGGGATC ((((((....)))))) | -42.5 kcal/mol | 61.1 °C
GATCCCAGCGGGGATC ((((((....)))))) | -34.9 kcal/mol | 60.6 °C
GATCCCAGGGGGATC ((((((...)))))) | -34.7 kcal/mol | 67 °C
GATCCCATAAGGGATC ((((((....)))))) | -39.4 kcal/mol | 63.9 °C
GATCCCATCTGGGATC ((((((....)))))) | -36.2 kcal/mol | 62.6 °C
GATCCCATGCGGGATC ((((((....)))))) | -34 kcal/mol | 60.6 °C
